An excerpt weighted towards active compounds, which were near 3.7% of everything screened.
procasp3 activ – activators of human procaspase-3. P42574. recombinant procaspase-3 D3A, Ac-DEVD-pNA absorbance 405 nm. activation, % at 8.5 µM. hit rate 0.11% among 330,000. AID 463141;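 active means activation above the mean of all tested compounds plus 3 SD, cut at about 21% in these data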;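 further: 0% = DMSO alone and 100% = DMSO wells spiked with extra 5 µM PC-3 D3A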
Target sequence (P42574 whole entry D9A/D28A/D175A): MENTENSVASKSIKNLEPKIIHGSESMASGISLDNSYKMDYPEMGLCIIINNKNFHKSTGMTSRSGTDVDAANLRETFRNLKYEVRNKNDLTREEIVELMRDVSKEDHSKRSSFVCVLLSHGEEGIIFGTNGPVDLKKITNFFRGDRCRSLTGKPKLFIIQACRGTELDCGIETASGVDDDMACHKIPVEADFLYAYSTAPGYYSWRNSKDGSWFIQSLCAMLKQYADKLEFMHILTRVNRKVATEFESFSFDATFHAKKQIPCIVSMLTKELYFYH
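Evaluation: percent activation relative to control range; Material: Procaspase-3 D3A mutant, all three cleavage aspartates alanine; Compound: single dose, 8.5 µM nominal compound, 0.8% DMSO; Replication: one well per compound; Signal: absorbance at 405 nm, 0 and 120 min; Schedule: 1 h preincubation plus 2 h reaction at 25 °C.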
MPTP block – inhibitors of mitochondrial permeability transition pore | isolated mouse mitochondria, Ca2+ swelling absorbance, 30 min | inhibition, % at 10 µM | hit rate 1.4% among 360,000 | AID 602449;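 active means inhibition of 50% or more, scaled per plate between neutral and stimulator controls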;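 further: 0% = DMSO wells given calcium and 100% = 1 mM EGTA wells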
aDG glyco act – alpha-DG glycosylation activation | Pro5-aDG cells, alpha-DG glycosylation AlphaScreen (IIH6); 0% Pro5, 100% B10-LARGE cell signal | activation, % at 10 µM | hit rate 0.22% among 360,000;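 active means activation of at least 8% versus controls, or a plate z-score of at least 8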;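 further: Pro5 are CHO cells carrying HIG-tagged alpha-DG that lacks glycosylation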
NR3A LBD binder – modulates the human NR3A ligand-binding domain; NR3A LBD differential scanning fluorimetry, Tm shift; 0% = protein alone, 100% = glycine-bound protein; Tm shift relative to glycine control, % at 25 µM; hit rate 2.5% among 340,000;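 active means melting temperature shift of at least 10% of the positive control shift, at one fixed dose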
procasp7 counter – counter-screen for procaspase-3 activators: activators of human procaspase-7; P55210; hit rate 0.093% among 330,000; activation, % at 8.5 µM; recombinant procaspase-7, Ac-DEVD-pNA absorbance 405 nm; D23A/D198A/D206A triple mutant, cannot self-cleave; scale: DMSO 0, 5 µM enzyme 100;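 active means percent activation above the screen-wide mean plus 3 SD, cut at about 25% in these data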
Target sequence (P55210 whole entry D23A/D198A/D206A): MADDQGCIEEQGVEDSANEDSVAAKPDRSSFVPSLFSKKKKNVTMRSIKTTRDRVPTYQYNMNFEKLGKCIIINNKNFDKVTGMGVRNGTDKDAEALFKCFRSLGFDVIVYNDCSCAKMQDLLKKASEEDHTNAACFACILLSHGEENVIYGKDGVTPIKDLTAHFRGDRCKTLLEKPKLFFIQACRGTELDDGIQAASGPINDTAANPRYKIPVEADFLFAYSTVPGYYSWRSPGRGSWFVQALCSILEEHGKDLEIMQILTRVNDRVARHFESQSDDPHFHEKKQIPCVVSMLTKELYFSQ
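Assay system: Uncleavable procaspase-7 mutant enzyme; Input: 2 µM procaspase-7 mutant as dispensed; Also added: DEVD-pNA substrate; Medium: Zinc-free HEPES pH 7.4 with 300 mM NaCl, 0.01% Triton X-100; Timing: 1 h compound preincubation, 2 h substrate cleavage, 25 °C; Measured by: Epi-absorbance of released pNA at 405 nm, two timepoints.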
An asterisk follows results filed as active; / = no result shown.

SMILES	procasp3 activ	MPTP block	aDG glyco act	NR3A LBD binder	procasp7 counter
Oc1ccc(/C=N/N=C(c2ccccc2)c2ccccc2)c(O)c1O	-20	7	0	-1	-22
Cc1c(C(=O)N/N=C/c2cccs2)nnn1-c1nonc1N	9	0	0	10*	1
CC1(c2ccc3ccccc3c2)NC(=O)N(CC(=O)NCC(C)(C)N2CCOCC2)C1=O (configuration not stated)	-5	-3	0	17*	0
O=C1NC(Cc2ccc(O)cc2)c2nc3cc(F)c(F)cc3c(=O)n2-c2ncccc21 (configuration not stated)	/	0	0	/	/
COc1ccc(Cl)cc1Cn1c(C)c(C(=O)NCc2cccc(Cl)c2)sc1=O	/	0	0	/	/
Cc1cc(=O)c2ccc(C(F)(F)F)cc2[nH]1	-17	1	0	-2	1
CNc1ccc(-c2cccc([N+](=O)[O-])c2)cn1	/	0	0	/	/
Cc1c(C(=O)Nc2ccc(C(F)(F)F)cc2)sc2ncn(CC(=O)N3CCN(c4ccccn4)CC3)c(=O)c12	0	-1	0	23*	4
O=C(Nc1cnn(Cc2ccc(F)cc2)c1)C(c1ccccc1)c1ccccc1	2	-23	1	20*	5
COc1cc(/C=N/NC(N)=S)ccc1OCc1ccc(C)cc1	-5	2	-1	25*	-17
COCCCN1C(=O)C(CC(=O)NCCc2ccccn2)CC(C(=O)N2CCCCCC2)=C1C (configuration not stated)	/	0	0	/	/
O=C(C[C@H]1C[C@H]2c3cc(NS(=O)(=O)c4ccc(F)cc4)ccc3O[C@H]2[C@H](CO)O1)NCc1ccncc1	/	0	0	/	/
CC(C)(C)NC(=O)C(c1ccc(C#N)cc1)n1c(=O)c(-c2ccco2)nc2ccccc21 (configuration not stated)	/	-2	0	/	/
COc1cc(/C=C2\SC(=S)N(Nc3ccccc3)C2=O)ccc1O	-2	7	0	11*	-17
CCOC(=O)C1=C(CC)Nc2ccccc2N/C1=N\S(=O)(=O)c1ccc2ccccc2c1	1	7	0	-1	2
O=[N+]([O-])c1ccc(COc2ccc(-c3[nH]ncc3-c3ccc(Cl)cc3)c(O)c2)cc1	6	15	1	35*	5
Cc1cc(OCC(=O)N2CCOCC2)ccc1[N+](=O)[O-]	6	0	0	-1	8
Cc1cccc(NC(=O)c2cc(-c3cc(C)c(C)cc3O)n[nH]2)c1	-5	0	0	14*	2
COc1ccccc1C(=O)NNC(=O)CCC(=O)NCc1ccccc1	-3	0	0	12*	7
CCOc1ccc(/C=N/NC(=O)c2[nH]c3ccc(C)cc3c2C)cc1	/	3	0	26*	/
COc1ccc(NC(=O)Nc2nnc(-c3ccncc3)s2)cc1	10	16	0	11*	5
COc1cccc(NCc2cc(=O)oc3cc(-c4ccccc4)c(O)cc23)c1	-6	45	1	28*	8
CCOC(=O)C1(C)CCCN(C(=O)c2c(-c3ccccc3)noc2C)C1 (configuration not stated)	/	0	0	/	/
CCOC(=O)C1=C[C@@H](C(C)(C)C)N(S(=O)(=O)c2ccc(C)cc2)[C@H]1c1cccc(Cl)c1	/	3	0	/	/
O=C(CN1C(=O)C(=O)N(CCC2=CCCCC2)C1=O)c1c[nH]c2ccccc12	3	1	0	30*	-9
SMILES	procasp3 activ	MPTP block	aDG glyco act	NR3A LBD binder	procasp7 counter
CCC(Oc1ccccc1)C(=O)Nc1ccccc1C(=O)N1CCN(C)CC1 (configuration not stated)	2	-1	0	11*	2
Cc1ccc(C)c(OCC(=O)NNC(=O)CCN2CCN(c3ccccc3)CC2)c1	2	0	0	0	2
COc1ccc2ccccc2c1/C=N/NC(=O)c1cccc(Br)c1	0	4	0	4	3
CC1C(=O)N(c2ccc(S(=O)(=O)N(C)C)cc2)C1(/C=C/c1ccccc1)C(=O)NC1CCCC1 (configuration not stated)	1	5	0	28*	3
Cc1ccc(NC(=O)c2ccc(N/N=C/c3cccc(O)c3)c([N+](=O)[O-])c2)cc1	-5	7	0	256*	-1
O=C(N/N=C/c1ccc([N+](=O)[O-])o1)C(=O)Nc1ccc(C(=O)O)cc1	2	1	0	-1	1
COc1cccc(/C=N/NC(=O)c2nnn(-c3nonc3N)c2C(C)C)c1	13	0	0	26*	-6
NC(=O)c1ccsc1NC(=O)CSc1nc2ccccc2c(=O)n1CCCO	0	0	0	0	0
Cc1cc(C)c(S(=O)(=O)N2CCCCC2C(=O)O)c(C)c1 (configuration not stated)	6	1	0	-5	7
CC(=O)c1cccc(Nc2nc(-c3cccnc3)cs2)c1	/	0	0	2	/
Cc1ccc(C(=O)OCC(=O)Nc2cc(Cl)ccc2C#N)o1	/	2	0	/	/
O=C1c2ccccc2CCC12N=NCC2c1ccc(Br)cc1 (configuration not stated)	4	0	0	11*	8
CC[n+]1ccccc1/C=C/c1ccc(N(C)C)cc1	/	2	0	1	/
O=C(N/N=C/c1ccccc1O)c1ccc2c(c1)OCO2	-56	0	0	/	-77
Cc1nn2c(N3CCN(C4CCCC4)CC3)cc(C(C)(C)C)nc2c1-c1ccccc1	-7	1	0	13*	11
COc1ccccc1NC(=S)Nc1ccccc1F	5	-1	0	-1	0
C[C@@H]1CN([C@@H](C)CO)S(=O)(=O)c2ccc(C#CC(C)(C)O)cc2O[C@H]1CN(C)C(=O)C1CCCCC1	/	-2	0	/	/
O=C1N(c2ccccc2)C2CS(=O)(=O)CC2N1c1ccc(Cl)c(Cl)c1 (configuration not stated)	-6	0	0	30*	8
COCCn1c(=NC(=O)c2cc(Cl)sc2Cl)sc2cc(S(N)(=O)=O)ccc21	2	-1	0	28*	-2
CCCNC(=O)C1(C)CCCN(C(=O)c2cc(C)n(C(C)(C)C)n2)C1 (configuration not stated)	/	0	0	/	/
COC(=O)c1ccc(NCc2c(O)ccc(O)c2Br)cc1Cl	/	1	0	32*	/
Cc1oc2cc3oc(=O)c(CCC(=O)NC4CC4)c(C)c3cc2c1C	9	6	1	-2	-2

Bioassay records as filed in PubChem BioAssay.
